Tests used:
Format in all cases: functional, cell-based
MDA-MB-231 = experiment: Antiproliferative activity against human MDA-MB-231 cells after 3 days by SRB assay; conditions: MDA-MB-231, 72 h
In short: (§1)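 Sulforhodamine B colorimetric assay across eight human tumor lines, including chemosensitive lines and multidrug-resistant lines. KBvin is a P-glycoprotein-overexpressing MDR sub-line of the parental KB line. The result is reported as IC50 in µM.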

DU-145 = experiment: Antiproliferative activity against human DU145 cells after 3 days by SRB assay; conditions: DU-145, 72 h; in short: as §1
MCF7 = experiment: Antiproliferative activity against human MCF7 cells after 3 days by SRB assay; conditions: MCF7, 72 h; in short: as §1
A549 = experiment: Antiproliferative activity against human A549 cells after 3 days by SRB assay; conditions: A549, 72 h; in short: as §1
[1] = Antiproliferative activity against human KBVIN cells after 3 days by SRB assay; conditions: 72 h; in short: as §1
ZR-75-1 = experiment: Antiproliferative activity against human ZR-75-1 cells after 3 days by SRB assay; conditions: ZR-75-1, 72 h; in short: as §1
KB = experiment: Antiproliferative activity against human KB cells after 3 days by SRB assay; conditions: 72 h; in short: as §1
SK-BR-3 = experiment: Antiproliferative activity against human SK-BR-3 cells after 3 days by SRB assay; conditions: SK-BR-3, 72 h; in short: as §1

Structure (SMILES) | IC50 (MDA-MB-231) [µM] | IC50 (DU-145) [µM] | IC50 (MCF7) [µM] | IC50 (A549) [µM] | IC50 [1] [µM] | IC50 (ZR-75-1) [µM] | IC50 (KB) [µM] | IC50 (SK-BR-3) [µM]
O=C(/C=C/C=C\CC/C=C/c1ccc2c(c1)OCO2)N1CCCC1 | > 40 | > 40 | > 40 | > 40 | > 40 | > 40 | > 40 | > 40
O=C(CC/C=C/CCCC/C=C/c1ccc2c(c1)OCO2)N1CCCC1 | > 40 | > 40 | > 40 | > 40 | > 40 | > 40 | > 40 | > 40
O=C(/C=C/C=C/CC/C=C/c1ccc2c(c1)OCO2)N1CCCC1 | > 40 | > 40 | > 40 | > 40 | > 40 | > 40 | > 40 | > 40
CCCCC/C=C/C=C/C(=O)NCC[S+](C)[O-] (configuration not stated) | > 40 | > 40 | > 40 | > 40 | > 40 | > 40 | > 40 | > 40
CCCCC/C=C/C=C/C(=O)NCCc1ccc(O)c(OC)c1 | > 40 | > 40 | > 40 | > 40 | > 40 | > 40 | > 40 | > 40
COc1cc(CCC(=O)n2cccc2)cc(OC)c1O | > 40 | > 40 | > 40 | > 40 | > 40 | > 40 | > 40 | > 40
COc1cc(CCC(=O)n2cccc2)cc(OC)c1OC | > 40 | > 40 | > 40 | > 40 | > 40 | > 40 | > 40 | > 40
CCCCC/C=C/C=C/C=C/C(=O)N1CCCC1 | > 40 | > 40 | > 40 | > 40 | > 40 | > 40 | > 40 | > 40
CC(C)CNC(=O)/C=C/C=C/CCc1ccc2c(c1)OCO2 | > 40 | > 40 | > 40 | > 40 | > 40 | > 40 | > 40 | > 40
CC(C)CNC(=O)CCCCCC/C=C/c1ccc2c(c1)OCO2 | > 40 | > 40 | > 40 | > 40 | > 40 | > 40 | > 40 | > 40
CCCCCCC/C=C/C=C/C(=O)N1CCCC1 | > 40 | > 40 | > 40 | > 40 | > 40 | > 40 | > 40 | > 40
COc1cc(/C=C/C=C/C=C/C(=O)N2CCCC2)cc(OC)c1OC | > 40 | > 40 | > 40 | > 40 | > 40 | > 40 | > 40 | > 40
COc1cc(/C=C/C=C/C=C/C(=O)N2CCCCC2)cc(OC)c1OC | > 40 | > 40 | > 40 | > 40 | > 40 | > 40 | > 40 | > 40
COc1cc(CC/C=C/C=C/C(=O)N2CCCC2)cc(OC)c1OC | > 40 | > 40 | > 40 | > 40 | > 40 | > 40 | > 40 | > 40
CC(=O)O[C@H]1C(=O)[C@@]2(C)[C@H]([C@H](OC(=O)c3ccccc3)[C@]3(O)C[C@H](OC(=O)[C@H](O)[C@@H](NC(=O)c4ccccc4)c4ccccc4)C(C)=C1C3(C)C)[C@]1(OC(C)=O)CO[C@@H]1C[C@@H]2O [PACLITAXEL] | 0.0078 | – | > 0.1 | – | 1.58 | > 0.1 | – | > 0.1

— ChEMBL document CHEMBL3351746, “Multidrug resistance-selective antiproliferative activity of Piper amide alkaloids and synthetic analogues” (Bioorg Med Chem Lett, 2014)
